Measurements from ChEMBL document CHEMBL3856201, “5,10b-Ethanophenanthridine amaryllidaceae alkaloids inspire the discovery of novel bicyclic ring systems with activity against drug resistant cancer cells” (2016).
The source made the active and inactive calls. The calls are words filed in the database; no cut-off is given here.

Assays:
[1] = Antiproliferative activity against patient-derived TMZ-sensitive GBM 090909 cells after 48 to 96 hrs by MTT assay; assay type: functional; settings: Homo sapiens
Procedure, shortened: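 Primary GBM neurosphere cultures came from resected patient tumour. Tissue was minced, dissociated with 100 U/mL collagenase in neurobasal medium for 30 min at 37 °C, filtered through 70 µm, spun at 200 × g for 5 min, and grown in ultra-low attachment wells in neurobasal medium with B27. Compounds were applied at 0.001–100 µM for 48–96 h. MTT gave the average 50%-viability concentration.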

[2] = Antiproliferative activity against patient-derived TMZ-resistant GBM 031810 cells over-expressing MGMT after 48 to 96 hrs by MTT assay; assay type: functional; settings: Homo sapiens
[3] = Antiproliferative activity against human HeLa cells after 48 hrs by MTT assay; assay type: functional
Procedure, shortened: (§1)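 HeLa cells were cultured in DMEM + 10% FBS and MCF-7 cells in RPMI + 10% FBS, both at 37 °C under 5% CO2. Compounds were diluted from DMSO stocks and applied for 48 h. Viability was read by MTT relative to DMSO control. The value is the concentration reducing viability by 50%, ±SD from two independent experiments of 4 replicates each.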

[4] = Antiproliferative activity against human MCF7 cells after 48 hrs by MTT assay; assay type: functional; settings: MCF7, 48 h; procedure, shortened: as §1
MES-SA = experiment: Selectivity ratio of GI50 for human MES-SA/Dx5 cells to GI50 for human MES-SA cells; assay type: functional
Procedure, shortened: (§2)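 Parent MES-SA and MES-SA/Dx5 uterine sarcoma cells were grown in RPMI-1640 with 10% FBS. The Dx5 line was kept in 500 nM doxorubicin after stepwise selection from 100 nM in twofold steps, about 2 passages per step. MTT assay used 0.001–100 µM compound for 48–96 h, with 0.1% DMSO and 1 µM phenyl arsine oxide controls. The ratio is the Dx5 GI50 divided by the parent GI50.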

HeLa S3 = experiment: Inhibition of translation in human HeLaS3 assessed as induction of intact polysomes at 50 uM after 1 hr by UV-based […] method; assay type: functional
Procedure, shortened: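 HeLa S3 cells were exposed to 50 µM compound for 1 h, then analysed by polysome profiling against a DMSO-treated control profile.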

[5] = Antiproliferative activity against drug-sensitive human Hs683 cells after 48 to 96 hrs by MTT assay; assay type: functional; settings: Hs 683
Procedure, shortened: (§3)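 MTT read-out. T98G and Hs683 cells were grown in DMEM with 10% FBS, glutamine, gentamicin and penicillin-streptomycin at 37 °C and 5% CO2. Compounds came from 100 or 50 mM DMSO stocks and were tested at 0.001–100 µM for 48–96 h. Controls were 0.1% DMSO (negative) and 1 µM phenyl arsine oxide (positive). The value is the mean concentration giving 50% viability loss; replicate number varied.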

[6] = Antiproliferative activity against drug-resistant human U373 cells after 48 to 96 hrs by MTT assay; assay type: functional, U-373MG ATCC; settings: U373 MG
Procedure, shortened: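 Culture was RPMI with 10% heat-inactivated FBS plus glutamine and antibiotics for U373 cells. Compound exposure was 0.001–100 µM for 48–96 h, with 0.1% DMSO and 1 µM phenyl arsine oxide as controls. The MTT assay gave the average concentration cutting viability by 50%; replicate numbers varied.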

[7] = Antiproliferative activity against drug-resistant human U251 cells after 48 to 96 hrs by MTT assay; assay type: functional; settings: U-251
Procedure, shortened: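 U251 cells were kept in 10% MEM with glutamine, gentamicin and penicillin-streptomycin at 37 °C and 5% CO2. After seeding they were grown 24–72 h and then given compounds at 0.001–100 µM (from 100 or 50 mM DMSO stocks) for 48–96 h. Viability was read by MTT. Vehicle control was 0.1% DMSO; 1 µM phenyl arsine oxide served as positive control. The result is the average 50%-viability-reducing concentration.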

[8] = Antiproliferative activity against drug-resistant human U87 cells after 48 to 96 hrs by MTT assay; assay type: functional, U-87MG ATCC; settings: U-87 MG
Procedure, shortened: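 U87 cells grown in DMEM with glutamine, gentamicin and penicillin-streptomycin (37 °C, 95% humidity, 5% CO2) were seeded and then treated with 0.001–100 µM compound for 48–96 h. Readout was MTT. Controls were 0.1% DMSO and 1 µM phenyl arsine oxide. The value is the average concentration reducing viability 50%.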

[9] = Antiproliferative activity against drug-resistant human T98G cells after 48 to 96 hrs by MTT assay; assay type: functional; procedure, shortened: as §3
[10] = Antiproliferative activity against drug-resistant human A549 cells up to 100 uM after 48 to 96 hrs by MTT assay relative to control; assay type: functional
Procedure, shortened: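 A549 cultures in RPMI with 10% heat-inactivated FBS were treated across a concentration range up to 100 µM, with phenyl arsine oxide as the nondiscriminate cytotoxic reference. Growth curves were read by MTT assay. Two independent experiments, each in 4 replicates.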

[11] = Antiproliferative activity against drug-resistant human A549 cells after 48 to 96 hrs by MTT assay; assay type: functional
Procedure, shortened: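 A549 cells grown in RPMI with 10% heat-inactivated FBS, 4 mM glutamine and antibiotics at 37 °C under 5% CO2. Compounds came from 100 or 50 mM DMSO stocks and were tested at 0.001–100 µM for 48–96 h. Read-out was MTT. The value is the mean concentration giving 50% viability loss, with varied replicate numbers. Controls were 0.1% DMSO (negative) and 1 µM phenyl arsine oxide (positive).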

[12] = Antiproliferative activity against human MES-SA cells after 48 to 96 hrs by MTT assay; assay type: functional; procedure, shortened: as §2
[13] = Antiproliferative activity against human MES-SA/Dx5 cells after 48 to 96 hrs by MTT assay; assay type: functional; procedure, shortened: as §2
[14] = Antiproliferative activity against patient-derived paclitaxel-sensitive NCI-H1993 cells after 48 to 96 hrs by MTT assay; assay type: functional; settings: Homo sapiens
[15] = Antiproliferative activity against patient-derived paclitaxel-resistant NCI-H2073 cells after 48 to 96 hrs by MTT assay; assay type: functional; settings: Homo sapiens
NCI-H1993 = experiment: Potentiation of paclitaxel-induced cytotoxicity against patient-derived paclitaxel-sensitive NCI-H1993 cells assessed as reduction in cell viability up to 100 uM after 96 hrs by Celltiter-Glo luminescent assay; assay type: functional, cell-based; settings: Homo sapiens
Procedure, shortened: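 NCI-H1993 cells were seeded at 4×10^3 per well and grown 24 h. […] Viability was read by CellTiter-Glo luminescence. Predicted additivity was calculated by Bliss independence, Exy = Ex + Ey − ExEy.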

SMILES | GI50 [3] [µM] | GI50 [4] [µM] | further results
Cn1nnc2c(C(N)=O)ncn2c1=O [TEMOZOLOMIDE] | – | – | GI50 [1]: 50 µM; GI50 [2]: > 1000 µM
COc1cc2c(cc1OCc1ccccc1)C[N@@]1CC[C@@]23C=CC(=O)C[C@H]13 | 12 | 15 | –
COc1cc2c(cc1O)C[N@@]1CC[C@@]23C=CC(=O)C[C@H]13 | > 100 | > 100 | –
COc1cc2c(cc1OC(C)=O)C[N@@]1CC[C@@]23C=CC(=O)C[C@H]13 | > 100 | > 100 | –
COc1cc2c(cc1OC)C1(C=CC(=O)C=C1)CCN(C(=O)C(F)(F)F)C2 | 83 | > 100 | –
O=C1C=CC2(C=C1)CCN(C(=O)C(F)(F)F)Cc1cc3c(cc12)OCO3 | 24 | 30 | –
O=C1C=CC2(C=C1)CCN(C(=O)C(F)(F)F)Cc1cccc(OCc3ccccc3)c12 | 11 | 14 | –
COc1cc2c(cc1OC(=O)c1ccccc1)C[N@@]1CC[C@@]23C=CC(=O)C[C@H]13 | 35 | 45 | –
COc1cc2c(cc1O)C[N@@]1CC[C@@]23C=C/C(=N/O)C[C@H]13 | > 100 | > 100 | –
O=C1C=C[C@]23CC[N@](Cc4cc5c(cc42)OCCO5)[C@H]3C1 | 13 | 19 | –
O=C1C=CC2(C=C1)CCN(C(=O)C(F)(F)F)Cc1c2ccc2c1OCO2 | > 100 | > 100 | –
O=C1C=C[C@]23CC[N@](Cc4cc(OCc5ccccc5)ccc42)[C@H]3C1 | 8 | 14 | –
COc1cc2c(cc1O)CN(C(=O)C(F)(F)F)CCC21C=CC(=O)C=C1 | > 100 | > 100 | –
O=C1C=CC2(C=C1)CCN(C(=O)C(F)(F)F)Cc1cc(OCc3ccccc3)ccc12 | 16 | 40 | –
CC[C@]1(O)C[C@@H]2CN(CCc3c([nH]c4ccccc34)[C@@](C(=O)OC)(c3cc4c(cc3OC)N(C)[C@H]3[C@@](O)(C(=O)OC)[C@H](OC(C)=O)[C@]5(CC)C=CCN6CC[C@]43[C@@H]65)C2)C1 [VINBLASTINE] | – | – | RatioGI50 (MES-SA): >1000
O=C1C=CC2(C=C1)CCN(C(=O)C(F)(F)F)Cc1cc3c(cc12)OCCO3 | 21 | 34 | –
O=C1C=C[C@]23CC[N@](Cc4c2ccc2c4OCO2)[C@H]3C1 | 61 | 73 | –

SMILES | GI50 [3] [µM] | GI50 [4] [µM] | further results
O[C@H]1[C@H]2c3cc4c(cc3CN3CCC(=C[C@@H]1O)[C@H]23)OCO4 | – | – | inhibition (HeLa S3): Active
C#CCCCC(=O)Oc1cc2c(cc1OC)[C@@]13C=CC(=O)C[C@@H]1[N@](CC3)C2 | 43 | 53 | –
O=C1C=C[C@]23CC[N@](Cc4cccc(OCc5ccccc5)c42)[C@H]3C1 | 7 | 11 | –
COc1cc2c(cc1OCc1ccccc1)[C@@]13C=CC(=O)C[C@@H]1[N@](CC3)C2 | 17 | 17 | –
O=C1C=C[C@]23CC[N@](Cc4cscc42)[C@H]3C1 | 25 | 44 | –
O[C@H]1C=C[C@@]23c4cc5c(cc4CN(C[C@@H]2O)[C@H]3C1)OCO5 | – | – | GI50 [5]: 27 µM; GI50 [6]: 53 µM; GI50 [7]: 41 µM; GI50 [8]: 38 µM; GI50 [9]: 99 µM
COc1cc([C@@H]2c3cc4c(cc3[C@H](O)[C@H]3COC(=O)[C@H]23)OCO4)cc(OC)c1OC [PODOFILOX] | – | – | inhibition (INH) [10]: 50%
O=C1C=C[C@]23CC[N@](Cc4cc5c(cc42)OCO5)[C@H]3C1 | 25 | 24 | –
CO[C@@H]1C=C[C@@]23c4cc5c(cc4CN(C[C@@H]2O)[C@H]3C1)OCO5 | – | – | inhibition (HeLa S3): Active
O=C1C=CC2(C=C1)CCN(C(=O)C(F)(F)F)Cc1cc(OCc3ccccc3)c(OCc3ccccc3)cc12 | 17 | 25 | –
COc1cc2c(cc1OCc1ccccc1)C1(C=CC(=O)C=C1)CCN(C(=O)C(F)(F)F)C2 | 34 | 34 | –
O=C1C=C[C@]23CC[N@](Cc4cc(OCc5ccccc5)c(OCc5ccccc5)cc42)[C@H]3C1 | 3 | 4 | GI50 [5]: 6 µM; GI50 [6]: 7 µM; GI50 [7]: 5 µM; GI50 [8]: 5 µM; GI50 [9]: 7 µM; GI50 [11]: 4 µM; GI50 [12]: 2 µM; GI50 [13]: 7 µM
COc1cc2c(cc1OC)[C@@]13C=CC(=O)C[C@@H]1[N@](CC3)C2 | 64 | > 100 | –
COc1cc2c(cc1OCc1ccccc1)CN(C(=O)C(F)(F)F)CCC21C=CC(=O)C=C1 | 38 | 48 | –
O=C1C=C[C@]23CC[N@](Cc4ccsc42)[C@H]3C1 | 8 | 12 | –
CC(=O)O[C@H]1C(=O)[C@@]2(C)[C@H]([C@H](OC(=O)c3ccccc3)[C@]3(O)C[C@H](OC(=O)[C@H](O)[C@@H](NC(=O)c4ccccc4)c4ccccc4)C(C)=C1C3(C)C)[C@]1(OC(C)=O)CO[C@@H]1C[C@@H]2O [PACLITAXEL] | – | – | GI50 [14]: 0.004 µM; GI50 [15]: 2.4 µM; GI50 [12]: 0.007 µM; GI50 [13]: 10 µM; inhibition (INH) [10]: 50%; RatioGI50 (MES-SA): >1000
O=C1C=CC2(C=C1)CCN(C(=O)C(F)(F)F)Cc1c2sc2ccccc12 | 10 | 7 | GI50 [5]: 5 µM; GI50 [6]: 7 µM; GI50 [7]: 4 µM; GI50 [8]: 6 µM; GI50 [9]: 15 µM; GI50 [1]: 7 µM; GI50 [2]: 8 µM; GI50 [14]: 12 µM; GI50 [15]: 50 µM; GI50 [12]: 5 µM; GI50 [13]: 5 µM; Activity (NCI-H1993): Active
